# From ChEMBL document CHEMBL4706606, “Re-evaluating pretomanid analogues for Chagas disease: Hit-to-lead studies reveal both in vitro and in vivo trypanocidal efficacy” (Eur J Med Chem, 2020)
# Legend:
# [1] = Selectivity index, ratio of IC50 for cytotoxicity against rat L6 cells to IC50 for antitrypanosomal activity against Trypanosoma cruzi Tulahuen strain C2C4 amastigotes infected in rat L6 cells
# Trypanosoma cruzi [2] = assay: Antitrypanosomal activity against Trypanosoma cruzi Tulahuen strain C2C4 amastigotes infected in rat L6 cells assessed as inhibition of parasite growth incubated for 96 hrs by chlorophenol red-fl-D-galactopyranoside based colorimetric analysis; type: functional, organism-based; conditions: for IC50: Tulahuen strain C2C4, L6, 96 h; for IC90: Tulahuen strain C2C4, L6, time 96 hrs
# Procedure, shortened: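 Tulahuen strain TcVI T. cruzi expressing β-galactosidase, grown in L6 rat skeletal myoblast host cells. IC50/IC90 growth inhibition. Each value is the mean of ≥2 independent determinations using fresh sample stock.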
# L6 = assay: Cytotoxicity against rat L6 cells assessed as reduction in cell viability incubated for 72 hrs by alamar blue assay; type: ADME, cell-based; conditions: L6, 72 h
# [3] = Inhibition of Trypanosoma cruzi Tulahuen C4 strain CYP51 expressed in Escherichia coli by fluorescence based assay
# [4] = Cytotoxicity against rat 3T3 cells assessed as reduction in cell viability incubated for 72 hrs by alamar blue assay; type: ADME, cell-based; conditions: NIH3T3, 72 h
# Trypanosoma cruzi [5] = assay: Antitrypanosomal activity against Trypanosoma cruzi Tulahuen strain C2C4 amastigotes infected in […] cells assessed as reduction in parasite growth incubated for 48 hrs by chlorophenol red-fl-D-galactopyranoside based colorimetric analysis; type: functional, organism-based; conditions: for IC50: Tulahuen strain C2C4, NIH3T3, 48 h; for IC90: Tulahuen strain C2C4, NIH3T3, time 48 hrs
# Trypanosoma cruzi [6] = assay: Antitrypanosomal activity against Trypanosoma cruzi Tulahuen strain C2C4 amastigotes infected in […] cells assessed as reduction in parasite growth incubated for 48 hrs by chlorophenol red-fl-D-galactopyranoside based colorimetric analysis relative to control; type: functional
# [7] = Selectivity index, ratio of IC50 for cytotoxicity against rat 3T3 cells to IC50 for antitrypanosomal activity against Trypanosoma cruzi Tulahuen strain C2C4 amastigotes infected in rat 3T3 cells; conditions: 3T3 cells
# [8] = Kinetic solubility of compound in water sonicated for 15 mins by HPLC analysis
Compound,selectivity ratio [1],IC50 (Trypanosoma cruzi [2]),IC90 (Trypanosoma cruzi [2]),IC50 (L6),other results
O=[N+]([O-])c1cn2c(n1)OC(COc1ccc(-c3ccc(OC(F)(F)F)cc3)cn1)CC2 (stereo not given),> 2500,40 nM,180 nM,> 100000 nM,–
O=[N+]([O-])c1cn2c(n1)OCC(OCc1ccc(OCc3ccccc3)cc1)C2 (stereo not given),–,1200 nM,–,–,–
CSc1cnc2n1CC(C)(COc1ccc(OC(F)(F)F)cc1)O2 (stereo not given),–,–,–,–,IC50 [3]: > 10000 nM; IC50 [4]: > 73000 nM; IC50 (Trypanosoma cruzi [5]): 2000 nM; IC90 (Trypanosoma cruzi [5]): 16000 nM; %max (Trypanosoma cruzi [6]): 93%; selectivity ratio [7]: > 37
O=[N+]([O-])c1cn2c(n1)OC(COc1cnc(-c3ccc(OC(F)(F)F)cc3)cn1)CC2 (stereo not given),> 476,210 nM,6700 nM,> 100000 nM,–
O=[N+]([O-])c1cn2c(n1)OC[C@@H](OCc1ccc(-c3ccc(OC(F)(F)F)cc3Cl)cc1)C2,3.3,5700 nM,> 10000 nM,19000 nM,–
O=[N+]([O-])c1cn2c(n1)OC(COc1ccc(-c3ccc(OC(F)(F)F)cc3)nc1)CC2 (stereo not given),–,–,–,–,%max (Trypanosoma cruzi [6]): 100%
CC1(COc2ccc(OC(F)(F)F)cc2)Cn2c(Br)cnc2O1 (stereo not given),–,–,–,–,IC50 [3]: 530 nM; IC50 [4]: > 73000 nM; IC50 (Trypanosoma cruzi [5]): 1700 nM; IC90 (Trypanosoma cruzi [5]): 4100 nM; %max (Trypanosoma cruzi [6]): 87%; selectivity ratio [7]: > 43
O=[N+]([O-])c1cn2c(n1)OC(COc1cnc(-c3ccc(OC(F)(F)F)cc3)nc1)CC2 (stereo not given),212,330 nM,960 nM,70000 nM,–
CC1(COc2ccc(OC(F)(F)F)cc2)Cn2cc([N+](=O)[O-])nc2O1 (racemic),–,–,–,–,IC50 [3]: > 10000 nM; IC50 [4]: > 73000 nM; IC50 (Trypanosoma cruzi [5]): 950 nM; IC90 (Trypanosoma cruzi [5]): 2300 nM; %max (Trypanosoma cruzi [6]): 68%
O=[N+]([O-])c1cn2c(n1)OC(COc1ccc(-c3ccc(F)cc3)nc1)CC2 (racemic),–,170 nM,560 nM,–,–
O=[N+]([O-])c1cn2c(n1)OC(COc1ccc(-c3ccc(OC(F)(F)F)cc3)nn1)CC2 (stereo not given),111,380 nM,960 nM,42000 nM,–
CC1(COc2ccc(OC(F)(F)F)c(F)c2)CCn2cc([N+](=O)[O-])nc2O1 (stereo not given),–,560 nM,1900 nM,68000 nM,solubility kinetic at 0.25 h [8]: 0.95 µg/mL
O=[N+]([O-])c1cn2c(n1)OC(COc1ncc(-c3ccc(OC(F)(F)F)cc3)cn1)CC2 (stereo not given),358,53 nM,330 nM,19000 nM,–
CC1(COc2ccc(OC(F)(F)F)cc2Cl)CCn2cc([N+](=O)[O-])nc2O1 (stereo not given),–,460 nM,1300 nM,> 100000 nM,solubility kinetic at 0.25 h [8]: 0.61 µg/mL
CC1(COc2ccc(OC(F)(F)F)cc2)CCn2cc([N+](=O)[O-])nc2S1 (stereo not given),> 91,1100 nM,2600 nM,> 100000 nM,–
CC1(COc2ccc(OC(F)(F)F)cc2)CCn2cc([N+](=O)[O-])nc2[S+]1[O-] (stereo not given),46,1600 nM,3700 nM,73000 nM,–
CC1(COc2ccc(OC(F)(F)F)c(Cl)c2)CCn2cc([N+](=O)[O-])nc2O1 (stereo not given),–,310 nM,6500 nM,53000 nM,solubility kinetic at 0.25 h [8]: 0.5 µg/mL
O=[N+]([O-])c1cn2c(n1)SCC(OCc1ccc(OCc3ccccc3)cc1)C2 (stereo not given),–,900 nM,–,–,–
O=[N+]([O-])c1cn2c(n1)OC[C@H](OCc1ccc(-c3ccccc3)cc1)C2,–,2700 nM,–,–,–
O=[N+]([O-])c1cn2c(n1)OC[C@H](OCc1ccc(-c3ccc(OC(F)(F)F)cc3)cn1)C2,–,49 nM,310 nM,51000 nM,IC50 [3]: > 10000 nM; IC50 [4]: > 73000 nM; IC50 (Trypanosoma cruzi [5]): 390 nM; IC90 (Trypanosoma cruzi [5]): 2600 nM; %max (Trypanosoma cruzi [6]): 80%
O=[N+]([O-])c1cn2c(n1)OC[C@@H](OCc1ccc(-c3ccccc3)cc1)C2,–,60000 nM,–,–,–
O=[N+]([O-])c1cn2c(n1)OC[C@@H](OCc1ccc(-c3ccc(C(F)(F)F)cc3Cl)cn1)C2,12,4800 nM,> 10000 nM,57000 nM,–
